Rtt109 HAT inh – inhibitors of C. albicans Rtt109/Vps75 HAT, primary screen, biochemical, ThioGlo CoA-SH fluorescence, plate reader. Histone acetyltransferase RTT109 (Candida albicans (strain SC5314 / ATCC MYA-2876)), …. purified Rtt109/Vps75, 4 h. inhibition, % at 34.9 µM. hit rate 0.16% among 330,000. AID 540336, 2011;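 active means inhibition of at least 50% in every replicate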
FAS TE block – FAS thioesterase domain inhibitors, primary screen, biochemical, fluorescence intensity, uHTS; Fatty acid synthase (Homo sapiens), P49327; recombinant FAS-TE, OMFH fluorogenic substrate, fluorescence endpoint; inhibition, % at 15 µM; hit rate 0.67% among 360,000; AID 602261, 2012;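 active means compounds whose normalised, plate-corrected inhibition of enzyme fluorescence in the single-dose primary screen is 50% or more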;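 further: 0% = DMSO with enzyme and 100% = substrate without enzyme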
PfM18AAP inh – PfM18AAP inhibitors, malaria aminopeptidase, primary screen, biochemical, QFRET, recombinant enzyme; M18 aspartyl aminopeptidase (Plasmodium falciparum 3D7); hit rate 1.2% among 290,000; H-Glu-NHMec fluorogenic cleavage; inhibition, % at 7.35 µM;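 active means inhibition above the campaign mean inhibition over all tested compounds plus 3 SD, cut at about 28% in these data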;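 further: 0% = plate median of test compound wells and 100% = 2 mM ZnCl2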
UCH37 inh – inhibitors of human UCH37 deubiquitinase, primary screen, biochemical, Ub-AMC cleavage, fluorescence. Ubiquitin carboxyl-terminal hydrolase isozyme L5 (Homo sapiens), Q9Y5K5. purified proteasome/UCH37. inhibition, % (concentration not given with the values). hit rate 0.33% among 330,000. AID 588478, 2011;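 active means mean inhibition over replicate wells above about 20%, limit read from the data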;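 further: 0% = compound-free wells with enzyme and 100% = wells lacking proteasome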
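Reagent: Ub-AMC substrate; assay system: Proteasome-associated human UCH37 deubiquitinase; controls: no-proteasome and no-compound wells; read-out: % inhibition of Ub-AMC cleavage fluorescence; timing: 30 min preincubation with enzyme, 25 min cleavage at room temperature; signal: AMC fluorescence from Ub-AMC cleavage, excitation 355 nm, emission 460 nm; buffer or medium: Tris-HCl pH 7.4 plus ovalbumin, ATP-MgCl2, DTT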
HDAC3 inhib – HDAC3 deacetylase inhibitors, primary screen, biochemical, fluorescence, cell-free homogeneous; hit rate 0.15% among 320,000; Histone deacetylase 3 (Homo sapiens), O15379; inhibition, % at 8.3 µM; recombinant HDAC3, fluorogenic peptide/trypsin coupled; AID 2718, 2010; in the data active means inhibition above about 26%, passing the limit was not always enough
Target sequence (O15379 whole entry, looked up): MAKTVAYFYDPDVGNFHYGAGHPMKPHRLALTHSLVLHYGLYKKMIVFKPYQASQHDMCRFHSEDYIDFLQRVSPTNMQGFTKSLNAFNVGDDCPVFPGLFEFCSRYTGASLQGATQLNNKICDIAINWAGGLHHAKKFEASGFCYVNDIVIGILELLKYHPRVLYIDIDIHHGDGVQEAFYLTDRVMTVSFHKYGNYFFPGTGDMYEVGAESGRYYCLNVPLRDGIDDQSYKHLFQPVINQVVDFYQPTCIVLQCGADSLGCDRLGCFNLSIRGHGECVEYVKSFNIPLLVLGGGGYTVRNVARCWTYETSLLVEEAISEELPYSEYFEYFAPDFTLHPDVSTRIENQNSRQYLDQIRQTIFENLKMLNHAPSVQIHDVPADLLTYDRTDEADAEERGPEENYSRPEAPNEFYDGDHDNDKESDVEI
ALR inh – inhibitors of human ALR sulfhydryl oxidase, primary screen, biochemical, H2O2 detection, HRP-luminol luminescence, single point; purified ALR, DTT oxidation; hit rate 3.8% among 290,000; inhibition, % (no concentration beside the values); FAD-linked sulfhydryl oxidase ALR (Homo sapiens), P55789;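 active means mean replicate inhibition above about 79%, with every replicate also reaching it, limit read from the data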
FAS-TE conf – FAS thioesterase domain inhibitors, confirmation, biochemical, fluorescence intensity, single concentration | AID 624325, 2012 | inhibition, % at 15 µM | shares compounds with FAS TE block | recombinant FAS-TE, OMFH fluorogenic substrate | hit rate 45% among 2,300;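 active means compounds inhibiting the enzyme by at least 50% at 15 µM in any one of the replicates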;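 further: 0% = enzyme with DMSO only and 100% = wells lacking enzyme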
Numbers without * were called inactive; nt = no result shown. Only some compounds are listed: those with a hit (about 4.6% of all), similar ones and a draw of the others.

SMILES	Rtt109 HAT inh	FAS TE block	PfM18AAP inh	UCH37 inh	HDAC3 inhib	ALR inh	FAS-TE conf
O=C(CCCn1c(SCc2cccc([N+](=O)[O-])c2)nc2ccccc2c1=O)NCC1CCCO1 (stereo unspecified)	-6.6	86.2*	-6.8	1.9	-10.2	-15.3	29.5
CC(CCc1ccccc1)NC(=O)COC(=O)c1cc(NS(=O)(=O)c2ccc(Cl)c([N+](=O)[O-])c2)ccc1O (stereo unspecified)	10.8	54.6*	-4.3	1.1	3.2	38.4	61.7*
Fc1cccc(-c2cc3nc4c(c(N5CCC6(CC5)OCCO6)n3n2)CCCC4)c1	22.7	54.9*	-9.3	-48.1	nt	nt	35.0
CC(C)c1ccc(NC(=O)C2Cc3c(-c4cccc(F)c4)ccnc3O2)cc1 (stereo unspecified)	nt	50.0*	nt	nt	nt	nt	42.3
COc1cc([N+](=O)[O-])cc(/C=N/NC(=O)c2cncc(Br)c2)c1O	26.9	58.6*	1.3	nt	2.6	8.3	70.6*
Nc1c(C(=O)c2ccccc2)oc2ccc(Br)cc12	2.7	15.3	2.0	-9.7	-0.5	-1.3	nt
CCOC1=C/C(=C/c2c(N)n3nc(-c4ccccc4)sc3nc2=O)C=CC1=O	30.1	-3.3	7.7	6.9	nt	nt	nt
COc1ccc(OCC(=O)NN=C(C)c2cc3ccccc3o2)cc1	nt	nt	nt	-11.4	nt	nt	nt
O=C(c1cccc(S(=O)(=O)N2CCCC2)c1)c1cccc(S(=O)(=O)N2CCCC2)c1	1.2	54.1*	-3.9	2.5	10.7	1.4	48.5*
COC(=O)C1=C(C(=O)OC)[C@@H]2N(C)c3ccc(OC)cc3[C@@]23C[C@@H](C(=O)OC)N(S(=O)(=O)c2ccc([N+](=O)[O-])cc2)C3=N1	0.9	66.5*	nt	2.0	-12.4	-24.7	26.5
CCCOc1ccc(-c2cn3ccccc3n2)cc1[N+](=O)[O-]	-5.6	15.9	-6.3	3.5	3.9	-7.5	nt
COc1cc2c(cc1OC)C(=O)N1[C@H]3c4cc(Cl)ccc4OC[C@@H]3[C@H](c3ccccc3)[C@]1(C)C(=O)N2	-3.2	85.8*	nt	1.5	1.6	nt	39.8
CN(Cc1ccc(C(C)(C)C)cc1)C(=O)Cc1ccc(S(=O)(=O)N2CCOCC2)s1	1.1	85.1*	nt	4.1	5.2	nt	89.1*
Cc1ccnc(N/C=C(/NC(=O)c2ccccc2)C(=O)NN=Cc2ccc(Cl)cc2)n1	nt	nt	nt	8.2	nt	nt	nt
COc1ccc(CNC(=O)/C(C#N)=C2\N=C(NC(=O)c3cccs3)c3ccccc32)cc1	-0.9	51.3*	1.4	-15.7	-0.7	3.8	33.5
Cc1ccc(-c2cc(N)n(-c3ccccc3)n2)cc1	0.7	1.2	0.7	3.8	6.7	nt	nt
CC(=O)Nc1ccc(/C=N/Nc2nc3ccccc3s2)cc1	-7.3	-0.2	21.8	nt	nt	nt	nt
Cc1c(Cl)c([N+](=O)[O-])nn1CCCC(=O)Nc1cccc(Cl)c1	-6.3	50.9*	-4.3	4.6	2.5	-5.5	42.0*
COc1cc2c(cc1NC(=O)C(C)N1CCN(S(=O)(=O)c3ccccc3[N+](=O)[O-])CC1)oc1ccccc12 (stereo unspecified)	-7.7	53.7*	-2.9	2.6	4.5	-6.2	12.5
CC(C)c1c(C(=O)NN=Cc2ccco2)nnn1-c1nonc1N	nt	nt	nt	3.9	nt	nt	nt
CC(C)Cn1c2c(c(O)c(C(=O)Nn3c(Cc4ccccc4)nc4ccccc4c3=O)c1=O)CCCC2	12.5	54.4*	3.5	-1.4	-7.4	-1.7	9.0
CCn1cnc2cc(NCc3ccccc3Cl)ccc21	-5.2	-3.2	11.2	-7.0	-5.0	45.5	nt
O=C(CNC(=O)c1ccccc1Cl)NN=C/C=C/c1ccccc1	nt	nt	nt	0.8	nt	nt	nt

Screening results from PubChem.
